The target of assay [1] is T1, Melanocortin receptor 4 (Homo sapiens, UniProt P32245). In words: Binding affinity for melanocortin-4 receptor transfected in HEK 293 cells using [125I]NDP-MSH as radioligand. The class given is cell-based, HEK293.
The target of assay [2] is T2, Melanocyte-stimulating hormone receptor (Homo sapiens, UniProt Q01726). The assay is described as follows: Percent inhibition of human melanocortin 1 receptor at 10 uM concentration.
Target sequence in this assay (Q01726 whole entry, looked up): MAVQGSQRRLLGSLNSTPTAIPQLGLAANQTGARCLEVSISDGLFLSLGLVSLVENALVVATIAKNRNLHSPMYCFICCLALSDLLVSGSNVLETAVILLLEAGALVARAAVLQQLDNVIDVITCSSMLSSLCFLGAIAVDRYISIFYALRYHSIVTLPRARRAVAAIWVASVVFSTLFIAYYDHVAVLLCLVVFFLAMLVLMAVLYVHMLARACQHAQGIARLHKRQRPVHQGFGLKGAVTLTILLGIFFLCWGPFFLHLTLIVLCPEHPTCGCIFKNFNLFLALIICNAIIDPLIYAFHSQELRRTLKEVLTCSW
In a further assay the target is Melanocortin receptor 3 (Homo sapiens, UniProt P41968). In words: Binding affinity for melanocortin-3 receptor transfected in HEK 293 cells using [125I]NDP-MSH as radioligand. In kind it is cell-based, HEK293. The gist of the method:
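Competition binding at human MC3 or MC4 receptor stably transfected into HEK293 cells, displacing [125I]-NDP-MSH radioligand; Ki reported; values averaged from three or more independent measurements.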

In the next assay the target is Melanocortin receptor 5 (Homo sapiens, UniProt P33032). The assay is described as follows: Binding affinity at melanocortin-5 receptor stably transfected in HEK 293 cells using [125I]NDP-MSH as radiolabeled. In kind it is cell-based, HEK293. The essentials:
(§1)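 Competition binding at human MC1 or MC5 receptor stably expressed in HEK293 cells, with [125I]-NDP-MSH as the displaced radioligand; Ki determined.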

The target in assay [3] is T1, Melanocortin receptor 4. In words: Intrinsic activity towards human alpha-MSH stimulated cAMP level in HEK293 cells by 10 uM compound. Background: Changes in cAMP serve as a functional read-out for many G protein-coupled receptors.
For assay [4], the target named is T2, Melanocyte-stimulating hormone receptor. The assay is described as follows: Binding affinity at melanocortin-1 receptor stably transfected in HEK 293 cells using [125I]NDP-MSH as radiolabeled. The class given is cell-based, HEK293. The essentials: as §1
Target sequence in this assay (Q01726 whole entry): as the sequence (Q01726 whole entry, looked up) above
The target in assay [5] is T1, Melanocortin receptor 4. The assay is described as follows: Intrinsic activity towards human alpha-MSH stimulated cAMP level in HEK293 cells.

SMILES strings stand for the structures. Where only a bound is given, the exact number is not on record here.

Melanocortin receptor 5, sequence (P33032 whole entry): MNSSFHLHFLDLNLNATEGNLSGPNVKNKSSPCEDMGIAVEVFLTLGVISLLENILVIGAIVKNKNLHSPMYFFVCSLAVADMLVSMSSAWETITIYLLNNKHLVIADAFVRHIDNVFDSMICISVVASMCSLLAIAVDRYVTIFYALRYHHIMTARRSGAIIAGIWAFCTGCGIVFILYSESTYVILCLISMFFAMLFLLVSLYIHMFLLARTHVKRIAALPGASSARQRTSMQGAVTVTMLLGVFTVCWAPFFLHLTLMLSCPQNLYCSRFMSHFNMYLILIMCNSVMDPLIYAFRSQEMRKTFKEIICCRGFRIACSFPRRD
Melanocortin receptor 3, sequence (P41968 whole entry): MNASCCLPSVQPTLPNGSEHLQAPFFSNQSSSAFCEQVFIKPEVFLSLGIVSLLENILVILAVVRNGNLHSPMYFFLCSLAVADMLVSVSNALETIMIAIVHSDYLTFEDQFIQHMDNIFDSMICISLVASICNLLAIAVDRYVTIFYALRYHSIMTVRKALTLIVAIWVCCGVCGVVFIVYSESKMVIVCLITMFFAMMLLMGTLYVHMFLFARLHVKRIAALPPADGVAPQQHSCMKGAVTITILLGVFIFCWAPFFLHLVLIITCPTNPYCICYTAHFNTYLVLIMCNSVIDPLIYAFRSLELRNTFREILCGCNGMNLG
T1 sequence (P32245 whole entry): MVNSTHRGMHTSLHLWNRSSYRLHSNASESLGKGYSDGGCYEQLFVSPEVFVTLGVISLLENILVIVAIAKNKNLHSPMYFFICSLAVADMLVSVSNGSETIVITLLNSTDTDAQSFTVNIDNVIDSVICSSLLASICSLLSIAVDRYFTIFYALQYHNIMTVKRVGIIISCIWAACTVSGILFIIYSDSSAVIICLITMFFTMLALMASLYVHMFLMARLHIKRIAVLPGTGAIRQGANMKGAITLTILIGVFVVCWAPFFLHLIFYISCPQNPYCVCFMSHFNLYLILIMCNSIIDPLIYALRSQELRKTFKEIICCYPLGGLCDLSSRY

In the case of `COc1ccc2ccccc2c1CCCCN1CCN(CC(c2ccc(F)cc2)N2CCN(C(C)C)CC2)CC1` (configuration not stated), the Ki (usually the equilibrium dissociation constant of an inhibitor or competing ligand from its target) at Melanocortin receptor 4 [1] turned out to be 7.9 nM.
With `CC(=O)N[C@H](Cc1ccc(Cl)cc1Cl)C(=O)N1CCN(c2ccccc2CNCCc2cccs2)CC1`, the inhibition (usually the relative decrease from the control value, in per cent) in assay [2] came to 31%. Also, the Ki was determined as 570 nM on Melanocortin receptor 3, 2.4 nM at Melanocortin receptor 4 [1] and 730 nM at Melanocortin receptor 5.
For the compound `CS(=O)(=O)N[C@H](Cc1ccc(Cl)cc1Cl)C(=O)N1CCN(c2ccccc2CNCCc2cccs2)CC1`, the Ki at Melanocortin receptor 4 [1] is 14 nM. The compound further came in with an IA at Melanocortin receptor 4 [3] of under 3%.
Take `CN(C)C(=O)N[C@H](Cc1ccc(Cl)cc1Cl)C(=O)N1CCN(c2ccccc2CNCCc2cccs2)CC1`: the Ki on Melanocortin receptor 3 was 560 nM; on Melanocortin receptor 4 [1], 2 nM; in assay [4], 6800 nM; on Melanocortin receptor 5, 350 nM.
`O=C([C@@H](Cc1ccc(Cl)cc1Cl)NCc1nccs1)N1CCN(c2ccccc2CNCCc2cccs2)CC1` returned a Ki at Melanocortin receptor 4 [1] of 16 nM. This compound also showed an IA on Melanocortin receptor 4 [3] of under 3%.
Turning to `O=C(N[C@H](Cc1cscn1)C(=O)N1CCN(c2ccccc2CNCCc2cccs2)CC1)OCc1ccccc1`, the Ki on Melanocortin receptor 4 [1] was over 10000 nM.
For the compound `O=C([C@@H](Cc1ccc(Cl)cc1Cl)NCc1ccccc1)N1CCN(c2ccccc2CNCCc2cccs2)CC1`, the Ki at Melanocortin receptor 4 [1] was 31 nM. The IA at Melanocortin receptor 4 [3] was under 3%.
Turning to `O=C(NCc1ccccc1F)N[C@H](Cc1ccc(Cl)cc1Cl)C(=O)N1CCN(c2ccccc2CNCCc2cccs2)CC1`, at Melanocortin receptor 4 [1], affinity was put at a Ki of 5 nM.
Compound `CC(C)OC(=O)N[C@H](Cc1ccc(Cl)cc1Cl)C(=O)N1CCN(c2ccccc2CNCCc2cccs2)CC1` had an inhibition in assay [2] of 9%. Also, the results for the Ki on Melanocortin receptor 3, at Melanocortin receptor 4 [1] and on Melanocortin receptor 5 were 1300 nM, 4.5 nM and 680 nM, respectively.
`O=C(N[C@H](Cc1cccc2ccccc12)C(=O)N1CCN(c2ccccc2CNCCc2cccs2)CC1)OCc1ccccc1`: the Ki at Melanocortin receptor 4 [1] was 420 nM.
`NCCC(=O)N[C@H](Cc1ccc(Cl)cc1)C(=O)N1CCN(c2ccccc2CNCCc2cccs2)CC1`: the IA on Melanocortin receptor 4 [5] was determined as 14%.
With `O=C([C@@H](Cc1ccc(Cl)cc1Cl)NCC1CC1)N1CCN(c2ccccc2CNCCc2cccs2)CC1`, affinity on Melanocortin receptor 4 [1] was put at a Ki of 18 nM. At Melanocortin receptor 4 [3], this compound yielded an IA of under 3%.
For the compound `O=C(NCCO)N[C@H](Cc1ccc(Cl)cc1Cl)C(=O)N1CCN(c2ccccc2CNCCc2cccs2)CC1`, the inhibition in assay [2] worked out at 8%. Further, the Ki at Melanocortin receptor 3 came out at 390 nM; on Melanocortin receptor 4 [1], 2.9 nM; at Melanocortin receptor 5 it was 350 nM.
In the case of `CCOC(=O)N[C@H](Cc1ccc(Cl)cc1Cl)C(=O)N1CCN(c2ccccc2CNCCc2cccs2)CC1`, the Ki on Melanocortin receptor 3 amounted to 800 nM; at Melanocortin receptor 4 [1] it was 4.6 nM.
Taken in the same sequence, the figures for `O=C(N[C@H](Cc1ccc(Cl)cc1Cl)C(=O)N1CCN(c2ccccc2CNCCc2cccs2)CC1)c1ccccc1` were 1600 nM and 3.1 nM.
In turn, `N[C@H](Cc1ccc(Cl)cc1Cl)C(=O)N1CCN(c2ccccc2CNCCc2cccs2)CC1` registered a Ki on Melanocortin receptor 4 [1] of 94 nM. Also, the IA at Melanocortin receptor 4 [3] was under 3%.
In the case of `COC(=O)CCC(=O)N[C@H](Cc1ccc(Cl)cc1Cl)C(=O)N1CCN(c2ccccc2CNCCc2cccs2)CC1`, the Ki amounted to 830 nM on Melanocortin receptor 3 and 2.8 nM on Melanocortin receptor 4 [1].
Taken in the same sequence, the figures for `NCCCC(=O)N[C@H](Cc1ccc(Cl)cc1Cl)C(=O)N1CCN(c2ccccc2CNCCc2cccs2)CC1` were 950 nM and 2 nM.
The compound `CCNC(=O)N[C@H](Cc1ccc(Cl)cc1Cl)C(=O)N1CCN(c2ccccc2CNCCc2cccs2)CC1` gave an inhibition in assay [2] of 18%. In addition, the values for the Ki at Melanocortin receptor 3, at Melanocortin receptor 4 [1] and at Melanocortin receptor 5 were 790 nM, 1.7 nM and 300 nM, respectively.
As for `O=C(N[C@H](Cc1ccc(Cl)cc1Cl)C(=O)N1CCN(c2ccccc2CNCCc2cccs2)CC1)OCc1ccccc1`, the Ki at Melanocortin receptor 4 [1] came out at 23 nM.
`CC(C)CN[C@H](Cc1ccc(Cl)cc1Cl)C(=O)N1CCN(c2ccccc2CNCCc2cccs2)CC1` displayed a Ki at Melanocortin receptor 4 [1] of 23 nM. At Melanocortin receptor 4 [3], this compound displayed an IA of under 3%.
With `O=C(N[C@H](Cc1csc2ccccc12)C(=O)N1CCN(c2ccccc2CNCCc2cccs2)CC1)OCc1ccccc1`, at Melanocortin receptor 4 [1], the Ki was determined as 1100 nM. That is a single-digit micromolar value.
On to `COC(=O)N[C@H](Cc1ccc(Cl)cc1Cl)C(=O)N1CCN(c2ccccc2CNCCc2cccs2)CC1`, for which the Ki on Melanocortin receptor 3 was found to be 810 nM; on Melanocortin receptor 4 [1], 5 nM.
With `NCCN[C@H](Cc1ccc(Cl)cc1Cl)C(=O)N1CCN(c2ccccc2CNCCc2cccs2)CC1`, on Melanocortin receptor 4 [1], the Ki was 18 nM. On Melanocortin receptor 4 [3], the IA is under 3%.
As for `NCCC(=O)N[C@H](Cc1ccc(Cl)cc1Cl)C(=O)N1CCN(c2ccccc2CNCCc2cccs2)CC1`, the IA on Melanocortin receptor 4 [5] is under 3%.
Regarding `O=C(NC1CCCC1)N[C@H](Cc1ccc(Cl)cc1Cl)C(=O)N1CCN(c2ccccc2CNCCc2cccs2)CC1`, the Ki on Melanocortin receptor 3 was 580 nM; at Melanocortin receptor 4 [1], 1.3 nM.
Taken in the same sequence, the figures for `CC(C)(C)NC(=O)N[C@H](Cc1ccc(Cl)cc1Cl)C(=O)N1CCN(c2ccccc2CNCCc2cccs2)CC1` were 1000 nM and 2.4 nM.
Take `O=C(N[C@H](Cc1ccc(Cl)cc1Cl)C(=O)N1CCN(c2ccccc2CNCCc2cccs2)CC1)OCCF`: the inhibitory constant (Ki) on Melanocortin receptor 3 came to 790 nM; at Melanocortin receptor 4 [1], 3.2 nM; in assay [4], 1000 nM; at Melanocortin receptor 5, 560 nM.
`CC(C)NC(=O)N[C@H](Cc1ccc(Cl)cc1Cl)C(=O)N1CCN(c2ccccc2CNCCc2cccs2)CC1`: the figures for the Ki at Melanocortin receptor 3 and on Melanocortin receptor 4 [1] were 450 nM and 1.4 nM, respectively.
For `O=C(NC1CC1)N[C@H](Cc1ccc(Cl)cc1Cl)C(=O)N1CCN(c2ccccc2CNCCc2cccs2)CC1` the same measures were 860 nM and 2.1 nM.
Regarding `O=C(N[C@H](Cc1ccc(O)cc1)C(=O)N1CCN(c2ccccc2CNCCc2cccs2)CC1)OCc1ccccc1`, the Ki on Melanocortin receptor 4 [1] was determined as 5700 nM.
In the case of `O=C(N[C@H](Cc1c[nH]c2ccccc12)C(=O)N1CCN(c2ccccc2CNCCc2cccs2)CC1)OCc1ccccc1`, at Melanocortin receptor 4 [1], the Ki amounted to 2300 nM.
On Melanocortin receptor 4 [1], `O=C(N[C@H](Cc1cnc[nH]1)C(=O)N1CCN(c2ccccc2CNCCc2cccs2)CC1)OCc1ccccc1` showed a Ki of 3600 nM.
Take `O=C(N[C@H](Cc1ccc(Cl)cc1Cl)C(=O)N1CCN(c2ccccc2CNCCc2cccs2)CC1)N1CCCC1`: the Ki turned out to be 670 nM on Melanocortin receptor 3, 1.5 nM at Melanocortin receptor 4 [1], 6900 nM in assay [4] and 160 nM at Melanocortin receptor 5.
`O=C(N[C@H](Cc1ccc(Cl)cc1)C(=O)N1CCN(c2ccccc2CNCCc2cccs2)CC1)C1CCCNC1` (some centres not stated) showed an IA on Melanocortin receptor 4 [5] of 12%.
